Starred links: 1 amine or outer side, 2 acyl side, 3 side chain; linkers in the order of their positions; H or OH if unused. Non-standard residues stand in square brackets, D forms with d. Residues, ends and D or L forms follow the SMILES beside them. X1 = O=C([C@@H](O)[C@H](Cc1ccccc1)N[*:1])[*:2]
Tests used:
[1] = test system: Human immunodeficiency virus; assay: Inhibition of HIV protease at 50 nM
Protease = biological target: T1, Protease (Human T-lymphotropic virus 1, UniProt Q82323); assay: Inhibition of HTLV1 protease1; parameters: species or system Human T-cell leukemia virus type I
T1 sequence (Q82323 whole entry): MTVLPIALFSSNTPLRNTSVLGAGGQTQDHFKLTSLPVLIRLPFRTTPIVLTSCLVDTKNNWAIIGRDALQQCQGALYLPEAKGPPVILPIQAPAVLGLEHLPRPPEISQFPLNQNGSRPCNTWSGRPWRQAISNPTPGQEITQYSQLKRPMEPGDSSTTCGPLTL
Outline: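 HTLV-I protease L40I mutant, which blocks autolysis and improves stability. Inhibition reported as IC50 with SEM in nM. Remaining assay steps follow an earlier published procedure.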

inhibition [1] [%] | IC50 (Protease) [nM] | Compound
> 99 | 104 | CCCC(=O)N[C@H](C(=O)N[C@H](C(=O)N[C@@H](Cc1ccccc1)[C@H](O)C(=O)N1CSC(C)(C)[C@H]1C(=O)NCC(C)C)C(C)(C)C)c1ccccc1
> 99 | 96.9 | CC(C)CNC(=O)[C@H]1N(C(=O)[C@@H](O)[C@H](Cc2ccccc2)NC(=O)[C@@H](NC(=O)[C@@H](NC(=O)C2CC2)c2ccccc2)C(C)(C)C)CSC1(C)C
> 99 | 88.2 | CCC(C)CC(=O)N[C@H](C(=O)N[C@H](C(=O)N[C@@H](Cc1ccccc1)[C@H](O)C(=O)N1CSC(C)(C)[C@H]1C(=O)NCC(C)C)C(C)(C)C)c1ccccc1 (stereo not given in full)
> 99 | 96.5 | CC(C)CCC(=O)N[C@H](C(=O)N[C@H](C(=O)N[C@@H](Cc1ccccc1)[C@H](O)C(=O)N1CSC(C)(C)[C@H]1C(=O)NCC(C)C)C(C)(C)C)c1ccccc1
> 99 | 83.3 | CC(C)CNC(=O)[C@H]1N(C(=O)[C@@H](O)[C@H](Cc2ccccc2)NC(=O)[C@@H](NC(=O)[C@@H](NC(=O)CC(C)(C)C)c2ccccc2)C(C)(C)C)CSC1(C)C
> 99 | 82.8 | CC(C)CNC(=O)[C@H]1N(C(=O)[C@@H](O)[C@H](Cc2ccccc2)NC(=O)[C@@H](NC(=O)[C@@H](NC(=O)C(C)(C)C)c2ccccc2)C(C)(C)C)CSC1(C)C
> 99 | 102 | CC(C)CNC(=O)[C@H]1N(C(=O)[C@@H](O)[C@H](Cc2ccccc2)NC(=O)[C@@H](NC(=O)[C@@H](NC(=O)CC(C)C)c2ccccc2)C(C)(C)C)CSC1(C)C
> 99 | 105 | CCC(=O)N[C@H](C(=O)N[C@H](C(=O)N[C@@H](Cc1ccccc1)[C@H](O)C(=O)N1CSC(C)(C)[C@H]1C(=O)NCC(C)C)C(C)(C)C)c1ccccc1
> 99 | 98.2 | CC(C)CNC(=O)[C@H]1N(C(=O)[C@@H](O)[C@H](Cc2ccccc2)NC(=O)[C@@H](NC(=O)[C@@H](NC(=O)C2CCCCC2)c2ccccc2)C(C)(C)C)CSC1(C)C
> 99 | 79.2 | CC(C)CNC(=O)[C@H]1N(C(=O)[C@@H](O)[C@H](Cc2ccccc2)NC(=O)[C@@H](NC(=O)[C@@H](NC(=O)c2ccccc2)c2ccccc2)C(C)(C)C)CSC1(C)C
> 99 | 105 | CC(C)CNC(=O)[C@H]1N(C(=O)[C@@H](O)[C@H](Cc2ccccc2)NC(=O)[C@@H](NC(=O)[C@@H](NC(=O)CCc2ccccc2)c2ccccc2)C(C)(C)C)CSC1(C)C
> 99 | 107 | CC(=O)N[C@H](C(=O)N[C@H](C(=O)N[C@@H](Cc1ccccc1)[C@H](O)C(=O)N1CSC(C)(C)[C@H]1C(=O)NCC(C)C)C(C)(C)C)c1ccccc1
> 99 | 84.2 | CCCC(C)C(=O)N[C@H](C(=O)N[C@H](C(=O)N[C@@H](Cc1ccccc1)[C@H](O)C(=O)N1CSC(C)(C)[C@H]1C(=O)NCC(C)C)C(C)(C)C)c1ccccc1 (stereo not given in full)
> 99 | 93.5 | CC(C)CNC(=O)[C@H]1N(C(=O)[C@@H](O)[C@H](Cc2ccccc2)NC(=O)[C@@H](NC(=O)[C@@H](NC(=O)C(C)C)c2ccccc2)C(C)(C)C)CSC1(C)C
> 99 | 80.4 | CCC(C)(C)C(=O)N[C@H](C(=O)N[C@H](C(=O)N[C@@H](Cc1ccccc1)[C@H](O)C(=O)N1CSC(C)(C)[C@H]1C(=O)NCC(C)C)C(C)(C)C)c1ccccc1
> 99 | 92 | CCCCC(=O)N[C@H](C(=O)N[C@H](C(=O)N[C@@H](Cc1ccccc1)[C@H](O)C(=O)N1CSC(C)(C)[C@H]1C(=O)NCC(C)C)C(C)(C)C)c1ccccc1
> 99 | 332 | CC(C)CNC(=O)[C@H]1N(C(=O)[C@@H](O)[C@H](Cc2ccccc2)NC(=O)[C@@H](NC(=O)[C@@H](N)c2ccccc2)C(C)(C)C)CSC1(C)C
 | 159 | CSCC[C@H](NC(=O)[C@@H](NC(=O)[C@@H]1CCCN1C(=O)[C@@H](O)[C@H](Cc1ccccc1)NC(=O)[C@@H](NC(=O)[C@H](CCC(N)=O)NC(=O)[C@@H]1CCCN1)C(C)C)C(C)C)C(=O)N[C@@H](Cc1cnc[nH]1)C(=O)O (H-PQV[X1]PVMH-OH)

— ChEMBL document CHEMBL1150246, “Synthesis and activity of tetrapeptidic HTLV-I protease inhibitors possessing different P3-cap moieties” (Bioorg Med Chem, 2008)
